Test results reported in ChEMBL document CHEMBL1944524, “Synthesis and structure-activity relationship of 5-pyridazin-3-one phenoxypiperidines as potent, selective histamine H(3) receptor inverse agonists” (Bioorg Med Chem Lett, 2012).

What was measured:
Histamine H3 receptor [1] = biological target: Histamine H3 receptor (Rattus norvegicus, UniProt Q9QYN8); experiment: Displacement of [3H]N-alpha-methylhistamine from rat histamine H3 receptor expressed in CHO cells; assay type: cell-based
[2] = Oral bioavailability in rat; assay type: ADME, organism-based; conditions: in vivo
In short: (§1)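 Rat PK study, dosed 1 mg/kg iv plus 10 or 5 mg/kg po. iv vehicle 3% DMSO, 30% solutol, 67% phosphate buffered saline; oral vehicle 50% Tween 80, 40% propylene carbonate, 10% propylene glycol.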

Histamine H3 receptor [3] = biological target: Histamine H3 receptor (Homo sapiens, UniProt Q9Y5N1); experiment: Displacement of [3H]N-alpha-methylhistamine from human histamine H3 receptor expressed in CHO cells; assay type: cell-based
[4] = Half life in human liver microsomes; assay type: ADME, Microsome
In short: (§2)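 Stability in liver microsomes from rat, dog or human; half-life (min) determined.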

[5] = Half life in rat liver microsomes; assay type: ADME, Microsome; in short: as §2
[6] = Half life in dog liver microsomes; assay type: ADME, Canis lupus familiaris, Microsome; in short: as §2
[7] = Inhibition of cytochrome P450; assay type: ADME
In short: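 CYP inhibition assessed against 5 CYP isoforms; IC50 determined.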

[8] = Cmax in po dosed rat; assay type: ADME, organism-based; parameters: route oral; conditions: in vivo
[9] = AUC in po dosed rat; assay type: ADME, organism-based; conditions: plasma
Rattus norvegicus [10] = experiment: Cmax in po dosed rat assessed as 5-[4-(1-cyclobutyl-piperidin-4-yloxy)-phenyl]-6-methyl-2H-pyridazin-3-one level; assay type: ADME, organism-based; parameters: route oral; conditions: in vivo
Rattus norvegicus [11] = experiment: AUC in po dosed rat assessed as 5-[4-(1-cyclobutyl-piperidin-4-yloxy)-phenyl]-6-methyl-2H-pyridazin-3-one level; assay type: ADME, organism-based, Plasma; conditions: in vivo
[12] = Half life in rat at 1 mg/kg, iv; assay type: ADME, organism-based; parameters: dose 1 mg/kg, route intravenous; conditions: in vivo; in short: as §1
[13] = Volume of distribution in rat at 1 mg/kg, iv; assay type: ADME, organism-based; parameters: dose 1 mg/kg, route intravenous; conditions: in vivo; in short: as §1
[14] = Clearance in rat at 1 mg/kg, iv; assay type: ADME, organism-based; parameters: dose 1 mg/kg, route intravenous; conditions: in vivo; in short: as §1
[15] = Ratio of drug level in brain to plasma in rat at 10 mg/kg, ip after 6 hrs; assay type: ADME, organism-based; parameters: dose 10 mg/kg, route intraperitoneal; conditions: read-out: BPR
In short: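 Brain and plasma levels measured in rat 6 h after a 10 mg/kg ip dose; value is brain/plasma ratio.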

[16] = Cmax in rat at 5 mg/kg, po; assay type: ADME, organism-based; parameters: dose 5 mg/kg, route oral; conditions: in vivo; in short: as §1
[17] = Tmax in rat at 5 mg/kg, po; assay type: ADME, organism-based; parameters: dose 5 mg/kg, route oral; conditions: in vivo; in short: as §1
[18] = Oral bioavailability in rat at 5 mg/kg; assay type: ADME, organism-based; conditions: in vivo; in short: as §1
[19] = AUC in rat at 5 mg/kg, po; assay type: ADME, organism-based; parameters: dose 5 mg/kg, route oral; conditions: plasma; in short: as §1
[20] = biological target: Histamine H1 receptor (Homo sapiens) (UniProt P35367); experiment: Inhibition of human histamine H1 receptor at 10 uM
In short: (§3)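 Selectivity screen against human H1, H2 and H4 receptors; percent inhibition at 10 µM.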

[21] = biological target: Histamine H2 receptor (Homo sapiens) (UniProt P25021); experiment: Inhibition of human histamine H2 receptor at 10 uM; in short: as §3
[22] = biological target: Histamine H4 receptor (Homo sapiens) (UniProt Q9H3N8); experiment: Inhibition of human histamine H4 receptor at 10 uM; in short: as §3
[23] = biological target: T1, Muscarinic acetylcholine receptor M2 (Homo sapiens, UniProt P08172); experiment: Inhibition of muscarinic M2 receptor
T1 sequence (P08172 whole entry): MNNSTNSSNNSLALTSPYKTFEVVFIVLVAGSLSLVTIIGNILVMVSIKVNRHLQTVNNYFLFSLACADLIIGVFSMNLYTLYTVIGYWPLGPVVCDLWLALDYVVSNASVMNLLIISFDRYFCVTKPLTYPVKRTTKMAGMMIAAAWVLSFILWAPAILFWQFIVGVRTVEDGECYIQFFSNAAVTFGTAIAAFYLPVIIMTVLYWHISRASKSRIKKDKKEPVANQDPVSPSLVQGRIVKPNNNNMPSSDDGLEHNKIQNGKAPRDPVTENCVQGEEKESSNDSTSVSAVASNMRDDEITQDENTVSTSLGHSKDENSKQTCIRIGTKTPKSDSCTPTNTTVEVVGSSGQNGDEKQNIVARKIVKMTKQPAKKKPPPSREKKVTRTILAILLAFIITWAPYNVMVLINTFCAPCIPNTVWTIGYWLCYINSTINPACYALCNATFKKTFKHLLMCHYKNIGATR

[24] = biological target: Voltage-gated inwardly rectifying potassium channel KCNH2 (Homo sapiens, UniProt Q12809); experiment: Inhibition of human ERG by patch clamp assay
Chain of Voltage-gated inwardly rectifying potassium channel KCNH2 (Q12809 whole entry): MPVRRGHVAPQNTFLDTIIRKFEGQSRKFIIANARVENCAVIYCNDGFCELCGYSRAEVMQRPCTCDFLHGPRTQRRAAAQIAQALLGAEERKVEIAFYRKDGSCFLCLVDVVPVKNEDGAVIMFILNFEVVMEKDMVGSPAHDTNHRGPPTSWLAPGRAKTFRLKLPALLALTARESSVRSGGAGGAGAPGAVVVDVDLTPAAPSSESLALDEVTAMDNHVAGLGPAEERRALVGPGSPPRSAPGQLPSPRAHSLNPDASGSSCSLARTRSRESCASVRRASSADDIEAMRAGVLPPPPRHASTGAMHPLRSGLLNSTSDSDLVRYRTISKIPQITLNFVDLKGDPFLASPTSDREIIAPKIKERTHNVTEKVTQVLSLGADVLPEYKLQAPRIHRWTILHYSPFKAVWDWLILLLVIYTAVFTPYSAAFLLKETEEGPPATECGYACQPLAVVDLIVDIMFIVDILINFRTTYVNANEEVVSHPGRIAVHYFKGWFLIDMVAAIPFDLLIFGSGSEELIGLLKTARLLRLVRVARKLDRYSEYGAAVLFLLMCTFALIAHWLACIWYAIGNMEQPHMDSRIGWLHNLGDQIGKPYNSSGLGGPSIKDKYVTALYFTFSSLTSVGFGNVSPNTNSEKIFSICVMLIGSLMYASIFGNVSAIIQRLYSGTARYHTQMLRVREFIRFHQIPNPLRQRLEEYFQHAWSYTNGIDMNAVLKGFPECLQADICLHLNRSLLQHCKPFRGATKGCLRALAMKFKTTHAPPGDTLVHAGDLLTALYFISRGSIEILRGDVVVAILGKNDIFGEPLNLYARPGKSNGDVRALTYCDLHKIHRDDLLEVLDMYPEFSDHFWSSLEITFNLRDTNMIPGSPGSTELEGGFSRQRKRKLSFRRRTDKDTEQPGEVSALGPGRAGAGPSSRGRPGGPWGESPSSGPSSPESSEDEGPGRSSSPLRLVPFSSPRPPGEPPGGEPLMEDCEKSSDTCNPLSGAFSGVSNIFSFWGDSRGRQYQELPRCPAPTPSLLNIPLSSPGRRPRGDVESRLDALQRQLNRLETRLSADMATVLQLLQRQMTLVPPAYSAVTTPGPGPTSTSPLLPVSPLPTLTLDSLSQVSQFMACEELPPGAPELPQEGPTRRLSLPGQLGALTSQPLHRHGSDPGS

Chain of Histamine H3 receptor (Homo sapiens, UniProt Q9Y5N1) (Q9Y5N1 whole entry): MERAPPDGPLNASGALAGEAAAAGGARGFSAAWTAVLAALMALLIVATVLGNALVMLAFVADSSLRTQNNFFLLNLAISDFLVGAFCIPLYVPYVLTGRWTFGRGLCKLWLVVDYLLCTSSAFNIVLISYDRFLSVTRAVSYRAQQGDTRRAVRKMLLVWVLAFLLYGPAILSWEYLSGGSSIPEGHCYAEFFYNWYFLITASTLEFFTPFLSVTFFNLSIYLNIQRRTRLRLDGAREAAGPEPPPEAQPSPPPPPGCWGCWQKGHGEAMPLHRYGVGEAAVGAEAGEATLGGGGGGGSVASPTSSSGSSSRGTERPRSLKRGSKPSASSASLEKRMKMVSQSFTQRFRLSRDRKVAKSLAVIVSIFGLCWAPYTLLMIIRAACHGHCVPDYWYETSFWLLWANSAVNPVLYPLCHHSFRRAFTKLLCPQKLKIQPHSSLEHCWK
Chain of Histamine H3 receptor (Rattus norvegicus, UniProt Q9QYN8) (Q9QYN8 whole entry): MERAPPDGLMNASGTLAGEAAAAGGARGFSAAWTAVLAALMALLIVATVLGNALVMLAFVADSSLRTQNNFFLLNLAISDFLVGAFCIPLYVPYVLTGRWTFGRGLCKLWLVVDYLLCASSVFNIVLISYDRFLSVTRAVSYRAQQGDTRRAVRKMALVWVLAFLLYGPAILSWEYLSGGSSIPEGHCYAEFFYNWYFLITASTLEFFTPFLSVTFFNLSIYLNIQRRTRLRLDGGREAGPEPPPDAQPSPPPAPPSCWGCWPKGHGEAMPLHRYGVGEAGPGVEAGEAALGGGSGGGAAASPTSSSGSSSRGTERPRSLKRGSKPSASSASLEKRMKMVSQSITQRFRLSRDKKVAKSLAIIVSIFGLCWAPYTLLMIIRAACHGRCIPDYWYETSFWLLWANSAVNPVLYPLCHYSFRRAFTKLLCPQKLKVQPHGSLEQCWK
Chain of Histamine H2 receptor (Homo sapiens) (P25021 whole entry): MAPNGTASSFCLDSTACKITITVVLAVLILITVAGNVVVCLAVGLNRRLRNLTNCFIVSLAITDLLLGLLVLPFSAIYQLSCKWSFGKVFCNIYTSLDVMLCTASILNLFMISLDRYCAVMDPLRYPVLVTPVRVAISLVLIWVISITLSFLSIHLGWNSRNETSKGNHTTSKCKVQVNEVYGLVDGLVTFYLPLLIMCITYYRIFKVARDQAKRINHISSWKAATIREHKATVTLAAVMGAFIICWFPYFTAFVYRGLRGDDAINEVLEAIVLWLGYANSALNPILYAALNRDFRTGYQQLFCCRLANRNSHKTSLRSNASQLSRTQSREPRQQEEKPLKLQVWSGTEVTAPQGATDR
Chain of Histamine H1 receptor (Homo sapiens) (P35367 whole entry): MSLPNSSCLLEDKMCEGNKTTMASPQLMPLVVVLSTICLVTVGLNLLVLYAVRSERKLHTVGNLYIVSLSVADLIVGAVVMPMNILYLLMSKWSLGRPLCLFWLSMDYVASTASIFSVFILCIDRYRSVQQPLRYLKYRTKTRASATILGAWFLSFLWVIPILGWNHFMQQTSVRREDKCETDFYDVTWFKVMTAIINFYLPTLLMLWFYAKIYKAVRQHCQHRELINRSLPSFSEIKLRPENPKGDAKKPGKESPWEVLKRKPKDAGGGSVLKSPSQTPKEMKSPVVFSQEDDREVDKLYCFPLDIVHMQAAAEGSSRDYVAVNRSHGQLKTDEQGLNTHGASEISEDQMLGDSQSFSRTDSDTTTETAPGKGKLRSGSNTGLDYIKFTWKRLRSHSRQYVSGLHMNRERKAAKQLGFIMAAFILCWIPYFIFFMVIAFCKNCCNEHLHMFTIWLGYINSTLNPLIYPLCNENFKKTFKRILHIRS

Row | Compound | Ki (Histamine H3 receptor [1]) [nM] | bioavailability [2] [%] | Ki (Histamine H3 receptor [3]) [nM] | half-life [4] [h] | half-life [5] [h] | half-life [6] [h] | IC50 [7] [nM] | Cmax [8] [ng/mL] | AUC [9] [ng·h/mL] | Cmax (Rattus norvegicus [10]) [ng/mL] | AUC (Rattus norvegicus [11]) [ng·h/mL] | half-life [12] [h] | Vd [13] [L/kg] | clearance [14] [mL/min/kg] | Kp at 6 h [15] | Cmax [16] [ng/mL] | Tmax [17] [h] | bioavailability [18] [%] | AUC [19] [ng·h/mL] | IC50 [24] [nM] | also measured
1 | Cc1nn(-c2ccccn2)c(=O)cc1-c1ccc(OC2CCN(C3CCC3)CC2)cc1 | 9 |  | 3 | > 0.667 | > 0.667 | > 0.667 | > 30000 |  |  |  |  | 1.3 | 1.4 | 13 | 1.6 | 287 | 3.2 | 22 | 1500 |  | inhibition [20]: < 30%; inhibition [21]: < 30%; inhibition [22]: < 30%; IC50 [23]: 340 nM
2 | Cc1cccnc1-n1nc(C)c(-c2ccc(OC3CCN(C4CCC4)CC3)cc2)cc1=O | 17 |  | 6 |  |  |  | > 30000 |  |  |  |  | 1.1 | 1.1 | 11 | 1 | 505 | 2.3 | 23 | 1860 | > 30000 | 
3 | Cc1cccc(-n2nc(C)c(-c3ccc(OC4CCN(C5CCC5)CC4)cc3)cc2=O)n1 | 10 |  | 4 |  |  |  | > 30000 |  |  |  |  | 1.1 | 1.7 | 16 | 1.6 | 332 | 2 | 20 | 1270 | > 30000 | 

More lines, main results first:

Row | Ki (Histamine H3 receptor [1]) [nM] | bioavailability [2] [%] | Ki (Histamine H3 receptor [3]) [nM] | half-life [4] [h] | half-life [5] [h] | half-life [6] [h] | IC50 [7] [nM] | Cmax [8] [ng/mL] | AUC [9] [ng·h/mL] | Cmax (Rattus norvegicus [10]) [ng/mL] | AUC (Rattus norvegicus [11]) [ng·h/mL] | half-life [12] [h] | Vd [13] [L/kg] | clearance [14] [mL/min/kg] | Kp at 6 h [15] | Cmax [16] [ng/mL] | Tmax [17] [h] | bioavailability [18] [%] | AUC [19] [ng·h/mL] | Compound | IC50 [24] [nM] | also measured
4 | 13 | 6 | 15 | > 0.667 | > 0.667 | > 0.667 | > 30000 | 73 | 370 | 34 | 152 |  |  |  |  |  |  |  |  | CC1=NNC(=O)CC1c1ccc(OC2CCN(C3CCC3)CC2)cc1 (centres undefined) |  | 
5 | 8 | 19 | 4 | > 0.667 | > 0.667 | > 0.667 | > 30000 | 107 | 337 | 68 | 320 |  |  |  |  |  |  |  |  | Cc1nn(C)c(=O)cc1-c1ccc(OC2CCN(C3CCC3)CC2)cc1 |  | 
